In ChEMBL document CHEMBL1629614, “Inhibition of methionyl-tRNA synthetase by REP8839 and effects of resistance mutations on enzyme activity” (Antimicrob Agents Chemother, 2009):
Positions count from the first letter of the chain named. In names and notes the source's numbering stands.

How the values were obtained:
[1] = compound: C=C(F)c1sc(CNCCCNc2cc(=O)c3ccccc3[nH]2)c(C)c1Br; assay: Activity of streptococcus aureus MetRS I57N, I238F mutant by scintillation proximity assay in presence of tRNA; conditions: Staphylococcus aureus
[2] = compound: C=C(F)c1sc(CNCCCNc2cc(=O)c3ccccc3[nH]2)c(C)c1Br; assay: Activity of Staphylococcus aureus MetRS I57N, I238F mutant by ATP:PPi exchange assay in presence of ATP
In short: (§1)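 Purified S. aureus MetRS (wild type or mutant; E. coli-expressed, ammonium sulfate cut, anion exchange) at 30 nM. ATP:PPi exchange at 30°C in 100 mM Tris-HCl pH 8.0, 5–10 mM Mg acetate, 80 mM KCl, 2.5 mM DTT, [32P]PPi plus cold PPi equal to ATP. Quenched with EDTA over 1–10 min, PEI-cellulose TLC, phosphorimager. Initial velocities versus varied ATP or methionine fit to Michaelis-Menten.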

[3] = compound: C=C(F)c1sc(CNCCCNc2cc(=O)c3ccccc3[nH]2)c(C)c1Br; assay: Ratio of Kcat to Km for Staphylococcus aureus MetRS I57N I238F mutant in presence of tRNA
In short: (§2)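 Purified recombinant S. aureus MetRS was assayed by tRNA aminoacylation at 30°C for 1 to 7.5 min to obtain initial rates. Buffer was Tris pH 8.0 with Mg acetate, 2.5 mM ATP, KCl, DTT, BSA, [3H]methionine and crude E. coli tRNA. Reactions were EDTA-stopped, and charged tRNA was read by scintillation proximity with polylysine beads at pH 2.0.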

[4] = compound: C=C(F)c1sc(CNCCCNc2cc(=O)c3ccccc3[nH]2)c(C)c1Br; assay: Ratio of Kcat to Km for Staphylococcus aureus MetRS I57N I238F mutant in presence of methionine
In short: (§3)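 Purified recombinant S. aureus MetRS (30 nM) was assayed by ATP:PPi exchange at 30°C in Tris pH 8.0 with Mg acetate, KCl and DTT. [32P]PPi was matched to ATP, and ATP or methionine was varied. Time points from 1 to 10 min were quenched with EDTA, separated by PEI-cellulose TLC and read by phosphorimager. Initial rates were fitted to Michaelis-Menten.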

[5] = compound: C=C(F)c1sc(CNCCCNc2cc(=O)c3ccccc3[nH]2)c(C)c1Br; assay: Activity of Staphylococcus aureus MetRS I57N, I238F mutant by ATP:PPi exchange assay in presence of methionine; in short: as §1
[6] = compound: C=C(F)c1sc(CNCCCNc2cc(=O)c3ccccc3[nH]2)c(C)c1Br; assay: Ratio of Kcat to Km for Staphylococcus aureus MetRS I57N I238F mutant in presence of ATP; in short: as §3
[7] = compound: C=C(F)c1sc(CNCCCNc2cc(=O)c3ccccc3[nH]2)c(C)c1Br; assay: Activity of Staphylococcus aureus MetRS I57N, G54S mutant by ATP:PPi exchange assay in presence of ATP; in short: as §1
[8] = compound: C=C(F)c1sc(CNCCCNc2cc(=O)c3ccccc3[nH]2)c(C)c1Br; assay: Ratio of Kcat to Km for Staphylococcus aureus MetRS I57N G54S mutant in presence of ATP; in short: as §3
[9] = compound: C=C(F)c1sc(CNCCCNc2cc(=O)c3ccccc3[nH]2)c(C)c1Br; assay: Activity of Staphylococcus aureus MetRS I57N, G54S mutant by ATP:PPi exchange assay in presence of methionine; in short: as §1
[10] = compound: C=C(F)c1sc(CNCCCNc2cc(=O)c3ccccc3[nH]2)c(C)c1Br; assay: Ratio of Kcat to Km for Staphylococcus aureus MetRS I57N G54S mutant in presence of methionine; in short: as §3
[11] = compound: C=C(F)c1sc(CNCCCNc2cc(=O)c3ccccc3[nH]2)c(C)c1Br; assay: Ratio of Kcat to Km for Staphylococcus aureus MetRS I57N G54S mutant in presence of tRNA; in short: as §2
[12] = compound: C=C(F)c1sc(CNCCCNc2cc(=O)c3ccccc3[nH]2)c(C)c1Br; assay: Activity of streptococcus aureus MetRS I57N, G54S mutant by scintillation proximity assay in presence of tRNA; conditions: Staphylococcus aureus
[13] = compound: C=C(F)c1sc(CNCCCNc2cc(=O)c3ccccc3[nH]2)c(C)c1Br; assay: Activity of Staphylococcus aureus MetRS I57N, A247E mutant by ATP:PPi exchange assay in presence of ATP; in short: as §1
[14] = compound: C=C(F)c1sc(CNCCCNc2cc(=O)c3ccccc3[nH]2)c(C)c1Br; assay: Ratio of Kcat to Km for Staphylococcus aureus MetRS I57N A247E mutant in presence of tRNA; in short: as §2
[15] = compound: C=C(F)c1sc(CNCCCNc2cc(=O)c3ccccc3[nH]2)c(C)c1Br; assay: Ratio of Kcat to Km for Staphylococcus aureus MetRS I57N A247E mutant in presence of methionine; in short: as §3
[16] = compound: C=C(F)c1sc(CNCCCNc2cc(=O)c3ccccc3[nH]2)c(C)c1Br; assay: Activity of Staphylococcus aureus MetRS I57N, A247E mutant by ATP:PPi exchange assay in presence of methionine; in short: as §1
[17] = compound: C=C(F)c1sc(CNCCCNc2cc(=O)c3ccccc3[nH]2)c(C)c1Br; assay: Activity of streptococcus aureus MetRS I57N, A247E mutant by scintillation proximity assay in presence of tRNA; conditions: Staphylococcus aureus
[18] = compound: C=C(F)c1sc(CNCCCNc2cc(=O)c3ccccc3[nH]2)c(C)c1Br; assay: Ratio of Kcat to Km for Staphylococcus aureus MetRS I57N A247E mutant in presence of ATP; in short: as §3
[19] = compound: C=C(F)c1sc(CNCCCNc2cc(=O)c3ccccc3[nH]2)c(C)c1Br; assay: Ratio of Kcat to Km for Staphylococcus aureus MetRS G54A A64P mutant in presence of methionine; in short: as §3
[20] = compound: C=C(F)c1sc(CNCCCNc2cc(=O)c3ccccc3[nH]2)c(C)c1Br; assay: Ratio of Kcat to Km for Staphylococcus aureus MetRS G54A A64P mutant in presence of tRNA; in short: as §2
[21] = compound: C=C(F)c1sc(CNCCCNc2cc(=O)c3ccccc3[nH]2)c(C)c1Br; assay: Activity of streptococcus aureus MetRS G54A, A64P mutant by scintillation proximity assay in presence of tRNA; conditions: Staphylococcus aureus
[22] = compound: C=C(F)c1sc(CNCCCNc2cc(=O)c3ccccc3[nH]2)c(C)c1Br; assay: Ratio of Kcat to Km for Staphylococcus aureus MetRS G54A A64P mutant in presence of ATP; in short: as §3
[23] = compound: C=C(F)c1sc(CNCCCNc2cc(=O)c3ccccc3[nH]2)c(C)c1Br; assay: Activity of Staphylococcus aureus MetRS G54A, A64P mutant by ATP:PPi exchange assay in presence of ATP; in short: as §1
[24] = compound: C=C(F)c1sc(CNCCCNc2cc(=O)c3ccccc3[nH]2)c(C)c1Br; assay: Activity of Staphylococcus aureus MetRS G54A, A64P mutant by ATP:PPi exchange assay in presence of methionine; in short: as §1

B1: Methionine--tRNA ligase (Staphylococcus aureus subsp. aureus MW2), Q8NY00 I57N,I238F (protein)
chain: MAKETFYITTPIYYPSGNLHIGHAYSTVAGDVIARYKRMQGYDVRYLTGTDEHGQKNQEKAQKAGKTEIEYLDEMIAGIKQLWAKLEISNDDFIRTTEERHKHVVEQVFERLLKQGDIYLGEYEGWYSVPDETYYTESQLVDPQYENGKIIGGKSPDSGHEVELVKEESYFFNISKYTDRLLEFYDQNPDFIQPPSRKNEMINNFIKPGLADLAVSRTSFNWGVHVPSNPKHVVYVWFDALVNYISALGYLSDDESLFNKYWPADIHLMAKEIVRFHSIIWPILLMALDLPLPKKVFAHGWILMKDGKMSKSKGNVVDPNILIDRYGLDATRYYLMRELPFGSDGVFTPEAFVERTNFDLANDLGNLVNRTISMVNKYFDGELPAYQGPLHELDEEMEAMALETVKSYTESMESLQFSVALSTVWKFISRTNKYIDETTPWVLAKDDSQKDMLGNVMAHLVENIRYAAVLLRPFLTHAPKEIFEQLNINNPQFMEFSSLEQYGVLTESIMVTGQPKPIFPRLDSEAEIAYIKESMQPPATEEEKEEIPSKPQIDIKDFDKVEIKAATIINAEHVKKSDKLLKIQVDLDSEQRQIVSGIAKFYTPDDIIGKKVAVVTNLKPAKLMGQKSEGMILSAEKDGVLTLVSLPSAIPNGAVIK
Km [1]: 0.89 µM | kcat [1]: 0.066 s⁻¹ | Km [2]: 1610 µM | kcat/Km [3]: 74000 M⁻¹ s⁻¹ | kcat/Km [4]: 150000 M⁻¹ s⁻¹ | Km [5]: 85 µM | kcat [5]: 13 s⁻¹ | kcat/Km [6]: 8000 M⁻¹ s⁻¹

B2: Methionine--tRNA ligase (Staphylococcus aureus subsp. aureus MW2), Q8NY00 I57N,G54S (protein)
chain: B1 chain with G54S, F238I
Km [7]: 765 µM | kcat/Km [8]: 8000 M⁻¹ s⁻¹ | Km [9]: 360 µM | kcat [9]: 6 s⁻¹ | kcat/Km [10]: 20000 M⁻¹ s⁻¹ | kcat/Km [11]: 5000 M⁻¹ s⁻¹ | Km [12]: 0.41 µM | kcat [12]: 0.002 s⁻¹

B3: Methionine--tRNA ligase (Staphylococcus aureus subsp. aureus MW2), Q8NY00 I57N,A247E (protein)
chain: B1 chain with F238I, A247E
Km [13]: 2230 µM | kcat/Km [14]: 18000 M⁻¹ s⁻¹ | kcat/Km [15]: 40000 M⁻¹ s⁻¹ | Km [16]: 250 µM | kcat [16]: 11 s⁻¹ | Km [17]: 0.45 µM | kcat [17]: 0.008 s⁻¹ | kcat/Km [18]: 5000 M⁻¹ s⁻¹

B4: Methionine--tRNA ligase (Staphylococcus aureus subsp. aureus MW2), Q8NY00 G54A,A64P (protein)
chain: B1 chain with G54A, N57I, A64P, F238I
kcat/Km [19]: 1000 M⁻¹ s⁻¹ | kcat/Km [20]: 2000 M⁻¹ s⁻¹ | Km [21]: 0.57 µM | kcat [21]: 0.001 s⁻¹ | kcat/Km [22]: 1000 M⁻¹ s⁻¹ | Km [23]: 760 µM | Km [24]: 1070 µM | kcat [24]: 1 s⁻¹
